According to ChEMBL document CHEMBL3232871, “Synthesis and structure-activity analysis of diphenylpyrazolodiazene inhibitors of the HIV-1 Nef virulence factor” (Bioorg Med Chem Lett, 2014):
Calls of active or inactive are those of the source. No cut-off for these calls is given here.

Columns and labels:
[1] = Cytotoxicity against human TZM-bl cells by Cell Titer Blue cell viability assay; format: cell-based
How it was run: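 Viability of TZM-bl reporter cells was measured by Cell Titer Blue at the same compound concentration used in the HIV-1 infectivity assay (3 μM).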

[2] = test system: TZM-bl; test: Inhibition of HIV protein Nef in TZM-bl cells assessed decrease in HIV infectivity at 3 uM after 48 hrs by TZM-bl HIV infectivity assay; format: cell-based; conditions: Human immunodeficiency virus
How it was run: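 TZM-bl reporter cells (HIV-1 LTR-driven luciferase) received compound at 3 μM and were then infected with wild-type HIV-1 NL4-3. Luciferase was read 48 h later. Signal from cells infected with Nef-defective HIV was subtracted, and values are mean percent of untreated-cell control ± SEM.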

SMILES | Activity [1] | Nef inhibition activity call (active/inactive) [2]
NC(=O)n1nc(-c2ccc([N+](=O)[O-])cc2)c(/N=N/c2ccc(Cl)cc2)c1O | Non-toxic | –
NC(=O)n1nc(-c2ccc([N+](=O)[O-])cc2)c(/N=N/c2cccc(Cl)c2)c1O | Non-toxic | inactive
NC(=O)n1nc(-c2ccc(F)cc2)c(/N=N/c2cncc(Cl)c2)c1O | Non-toxic | –
NC(=O)n1nc(-c2ccc([N+](=O)[O-])cc2)c(/N=N/c2cncc(Cl)c2)c1O | Non-toxic | –
Oc1[nH]nc(-c2ccc(F)cc2)c1/N=N/c1cccnc1 | Non-toxic | –
NC(=S)n1nc(-c2ccc([N+](=O)[O-])cc2)c(/N=N/c2cccnc2)c1O | Non-toxic | Active
Oc1[nH]nc(-c2ccccc2)c1/N=N/c1ccccc1 | Non-toxic | inactive
NC(=S)n1nc(-c2ccc([N+](=O)[O-])cc2)c(/N=N/c2ccccc2Cl)c1O | Non-toxic | inactive
NC(=S)n1nc(-c2ccc([N+](=O)[O-])cc2)c(/N=N/c2cccc(F)c2)c1O | Non-toxic | –
NC(=S)n1nc(-c2ccc([N+](=O)[O-])cc2)c(/N=N/c2cccc(Cl)c2)c1O | Non-toxic | –
COc1ccc(-c2nn(C(N)=S)c(O)c2/N=N/c2cccc(Cl)c2)cc1 | Non-toxic | inactive
COc1ccccc1/N=N/c1c(-c2ccc([N+](=O)[O-])cc2)nn(C(N)=S)c1O | Non-toxic | inactive
COc1cccc(/N=N/c2c(-c3ccc([N+](=O)[O-])cc3)nn(C(N)=S)c2O)c1 | Non-toxic | inactive
COc1ccc(/N=N/c2c(-c3ccc([N+](=O)[O-])cc3)n[nH]c2O)cc1 | Non-toxic | Active
NC(=S)n1nc(-c2ccc(C(F)(F)F)cc2)c(/N=N/c2cccc(Cl)c2)c1O | Non-toxic | Active
NC(=S)n1nc(-c2ccc([N+](=O)[O-])cc2)c(/N=N/c2ccc(Cl)cc2)c1O | Non-toxic | Active
NC(=O)n1nc(-c2ccc(F)cc2)c(/N=N/c2cccc(Cl)c2)c1O | Non-toxic | Active
NC(=S)n1nc(-c2ccc([N+](=O)[O-])cc2)c(/N=N/c2cncc(Cl)c2)c1O | Non-toxic | Active
Oc1[nH]nc(-c2ccc(F)cc2)c1/N=N/c1cncc(Cl)c1 | Non-toxic | inactive
NC(=O)n1nc(-c2ccc(F)cc2)c(/N=N/c2cccnc2)c1O | Non-toxic | –
NC(=S)n1nc(-c2ccc([N+](=O)[O-])cc2)c(/N=N/c2ccccc2F)c1O | Non-toxic | –
NC(=S)n1nc(-c2ccccc2)c(/N=N/c2cccc(Cl)c2)c1O | Non-toxic | inactive
NC(=O)n1nc(-c2ccc([N+](=O)[O-])cc2)c(/N=N/c2cccnc2)c1O | Non-toxic | –
NC(=S)n1nc(-c2ccc([N+](=O)[O-])cc2)c(/N=N/c2ccc(F)cc2)c1O | Non-toxic | –
